# The list is not random: actives were taken first. Their share in the collection is about 2.2%.
# PDI inh = blocks human protein disulfide isomerase activity | P07237 | PDI insulin aggregation turbidity, A650, 90 min | inhibition, % at 10 µM | hit rate 0.052% among 350,000;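 active = mean inhibition across replicates of 30% or more, whatever share of single replicates reach that level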
# Target sequence (P07237 whole entry, looked up): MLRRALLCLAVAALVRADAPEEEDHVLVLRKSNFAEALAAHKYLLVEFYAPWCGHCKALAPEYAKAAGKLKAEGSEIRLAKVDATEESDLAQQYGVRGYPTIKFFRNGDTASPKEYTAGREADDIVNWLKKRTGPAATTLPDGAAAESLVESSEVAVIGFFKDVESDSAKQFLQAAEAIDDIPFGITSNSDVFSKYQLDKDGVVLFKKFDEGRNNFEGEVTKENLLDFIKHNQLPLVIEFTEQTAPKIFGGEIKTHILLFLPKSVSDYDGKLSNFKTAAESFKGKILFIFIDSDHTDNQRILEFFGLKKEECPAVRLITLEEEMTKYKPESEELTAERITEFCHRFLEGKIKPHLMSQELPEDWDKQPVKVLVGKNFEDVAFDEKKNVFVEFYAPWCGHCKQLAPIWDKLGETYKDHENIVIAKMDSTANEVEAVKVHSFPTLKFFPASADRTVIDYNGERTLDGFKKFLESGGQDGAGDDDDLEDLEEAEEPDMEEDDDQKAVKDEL
# rRNA inh HTS = inhibits bacterial ribosomal RNA function over humanized ribosomes; E. coli WT GFP vs humanized-ribosome RFP mutants, fluorescence, 24 h; active compounds read low; DMSO median 0, no signal -100; GFP signal change (wild-type ribosome), % (no concentration beside the values); hit rate 1.6% among 350,000;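 active = significant combined selectivity score with lowered wild-type GFP, culture density cut under 30%, mutant RFP and density less affected; inactive = any of these conditions unmet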
# FN deposition inh = fibronectin deposition inhibition; AH1F fibroblasts, Alexa488-fibronectin deposition fluorescence, overnight; inhibition, % at 12.6 µM; hit rate 0.086% among 350,000; AID 743247;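 active = mean inhibition across replicates of 30% or more, regardless of how many single replicates reach that level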;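 note: positive control wells lacked labelled fibronectin entirely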
#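 Assay system: AH1F fibroblasts assembling fluorescent fibronectin matrix; Amount: 10000 AH1F cells per well; Buffer or medium: DMEM, 2% serum; Probe or stimulus: Alexa488-fibronectin, 24 nM final in well; Doses: single compound dose, delivered by pin transfer; Incubation: 1 h adhesion, overnight exposure; Measured by: fluorescence 485/525 nm; Read-out: fibronectin deposition inhibition.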
# ERp5 inh = inhibitors of human ERp5; AID 651711; hit rate 0.05% among 350,000; inhibition, % at 9.99 µM; Q15084; ERp5 insulin aggregation, absorbance 650 nm, 90 min;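 active = mean replicate inhibition above about 25%, with every replicate also reaching it, limit read from the data, passing the limit was not always enough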
# PvdQ inh = P. aeruginosa PvdQ acylase inhibition; purified PvdQ acylase, fluorescence plate reader; inhibition, % at 10 µM; hit rate 0.063% among 340,000; in the data active = inhibition above about 30%, passing the limit was not always enough;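 note: 0% = vehicle neutral wells and 100% = reference inhibitor wells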
# HIV Env fusion = blocks HIV Env-driven cell-cell fusion | HeLa-JRFL Env/CEM21 cell fusion, luciferase | inhibition, % at 12.3 µM | hit rate 1.1% among 360,000 | AID 651610;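 active = mean replicate inhibition score of at least 50 and every replicate individually at or above 50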;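 note: 0% = plate neutral controls and 100% = maraviroc near 300 nM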
# The depositor's hits bear a star; ? = inconclusive; nt = no result given; [ ] = dose if it differs, or a comment.
SMILES,PDI inh,rRNA inh HTS,FN deposition inh,ERp5 inh,PvdQ inh,HIV Env fusion
NS(=O)(=O)c1ccc(CCNC(=O)CN2CCN(c3ccc(F)cc3)CC2)cc1,12,nt,nt,nt,-14,64*
CCOc1cccc(/C=C/c2ccc3cccc(O)c3n2)c1OC,-1,-37*,11,3,22,-55
COC(=O)c1ccc(COC(=O)CCS(=O)(=O)c2ccc(C)cc2)cc1,5,-2,3,0,-9,1
C[C@H]1CN([C@@H](C)CO)S(=O)(=O)c2ccc(Br)cc2O[C@H]1CN(C)C(=O)C1CCCCC1,nt,-2,0,nt,nt,-9[16.7 µM]
COC(=O)c1cc(NC(=O)c2cccc([N+](=O)[O-])c2C)ccc1Cl,-5,-25*,7,8,12,6
COc1ccc(F)cc1C(=O)C1CCCN(Cc2cn(C)c3ccccc23)C1 (stereo unspecified),4,-31*,-3,-3,0,41
CCOc1ccccc1NC(=O)C1CCN(c2nc(-c3ccc(OC)cc3)no2)CC1,nt,3,-2,0,-10,-15
COc1ccc(NC(=S)Nc2ncccc2C)c(OC)c1,8,-31*,nt,?,3,nt
Cc1cc2oc(C(=O)Nc3ccc(S(=O)(=O)Nc4onc(C)c4C)cc3)cc(=O)c2cc1Cl,10,-30*,1,1,17,-2
O=C(Nc1cccc(Cl)c1)Nc1sccc1-c1nc2ccccc2s1,-4,nt,-9,nt,-10,-1
CN(C)c1ccc(NC(=O)Nc2ccc3c(c2)c(=O)n(C)n3-c2ccccc2)cc1,2,-1,nt,4,nt,-24
CCCN(C)C[C@H]1Oc2cc(-c3cccnc3)ccc2S(=O)(=O)N([C@@H](C)CO)C[C@H]1C,nt,2,nt,5,nt,-17[16.7 µM]
Cc1noc(C)c1NC(=O)N(C)C[C@H]1OCCCC[C@@H](C)Oc2ccc(NS(=O)(=O)c3ccc(F)cc3)cc2C(=O)N([C@H](C)CO)C[C@@H]1C,nt,1,0,-1,nt,60*[16.7 µM]
COc1ccc2c3c([nH]c2c1)[C@@H](CO)N(C(=O)Nc1cccc(F)c1)CC31CN(S(=O)(=O)c2cccc(C)c2)C1,nt,0,nt,2,nt,80*[16.7 µM]
O=C(C[C@H]1C[C@H]2c3cc(NC(=O)Nc4ccccc4)ccc3O[C@H]2[C@@H](CO)O1)NCCN1CCCCC1,nt,5,nt,-2,nt,2[16.7 µM]
CCCOc1ccc(C2C(=O)N(C3CCCCCC3)CC(=O)N2Cc2ccco2)cc1OC (stereo unspecified),3,nt,9,nt,-10,58*
COCC(=O)N(C)C[C@H]1Oc2ncc(C#CC3(O)CCCC3)cc2C(=O)N([C@H](C)CO)C[C@H]1C,nt,4,5,-1,nt,7[16.7 µM]
COc1ccc(C2=NS(=O)(=O)N(C)C(C(=O)NCc3cccs3)=C2)cc1OC,nt,-7,-1,3,-13,-21
CCCN(C)C[C@@H]1OCCCC[C@H](C)Oc2ccc(NC(=O)CCC(F)(F)F)cc2C(=O)N([C@H](C)CO)C[C@@H]1C,nt,2,nt,-4,nt,-22[16.7 µM]
CO[C@@H]1CN(C)C(=O)c2ccc(NC(=O)C3CC3)cc2OC[C@H](C)N(Cc2ccccc2)C[C@H]1C,nt,-7,-4,-1,nt,nt
O=C(COC(=O)c1ccccc1Cl)NCCC1=CCCCC1,-2,-21*,-4,?,-1,0
O=C(CNC(=O)c1ccc(F)cc1)N/N=C/c1cc(Br)ccc1OC(=O)/C=C/c1ccco1,1,-28*,9,-4,-6,8
COc1ccccc1CNC(=O)C1CCCN1S(=O)(=O)c1cccc2cccnc12 (stereo unspecified),-1,-3,-1,1,1,57*
O=C(COc1ccc2ccc(=O)oc2c1)NCCN1CCOCC1,10,7,14,10,nt,-5
CC(=O)Nc1ccc(NC(=O)c2nc(S(=O)(=O)Cc3ccccc3)ncc2Cl)cc1,4,-2,51*,5,-4,-8
SMILES,PDI inh,rRNA inh HTS,FN deposition inh,ERp5 inh,PvdQ inh,HIV Env fusion
COc1ccc2c3c([nH]c2c1)[C@H](CO)N(C)CC31CN(C(=O)c2ccccc2F)C1,nt,-2,nt,nt,nt,nt
O=C(N/N=C/c1ccccn1)c1ccncc1,2,9,-3,2,-21,-5
COc1ccc(Cl)cc1NC(=O)NCCN1CCCCC1,0,-1,-4,3,-8,10
CCCCOc1ccc(C(=O)Nc2ccc(OCC(=O)N3CCOCC3)cc2)cc1,3,8,-12,0,-10,nt
CC(C)CC#Cc1ccc2c(c1)O[C@H](CN(C)C(=O)c1ccccn1)[C@H](C)CN([C@@H](C)CO)S2(=O)=O,nt,-3,nt,-2,nt,6[16.7 µM]
O=C(CN1C(=O)C2CCCCC2C1=O)Nc1cccc(C(F)(F)F)c1 (stereo unspecified),2,-15*,2,5,-13,14

# Screens deposited in PubChem BioAssay by Broad Institute.
